Results as given in PMC7452664 (International Journal for Parasitology: Drugs and Drug …, 2020).
Entries after “also recorded” stand apart in the source; their conditions may differ. Like-named read-outs stand apart in the source and are kept apart here.

Key:
[1] = system: L. infantum promastigotes; experiment: Anti-L. infantum promastigotes drug test; type: cell-based, Leishmania infantum; conditions: 48 h; for parasite-killing effect on promastigotes: data not shown
In short: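 Promastigotes from a 4-day culture, 1 × 10^5/well, exposed to increasing concentrations for 48 h at 26 °C. Amphotericin B 0.25 μM as positive control. Cells lysed (1% Triton X-100, 2.9% sodium citrate), then 5 mM p-nitrophenyl phosphate added for 2 h at 37 °C. Stopped with 1 N NaOH and read at OD 405 nm. Inhibition calculated versus untreated controls.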

[2] = system: L. infantum intra-macrophage amastigotes; experiment: Drug test on L. infantum intra-macrophage amastigotes; type: cell-based, Leishmania infantum; conditions: for decrease of number of intracellular amastigotes / reduction of percentage of infected macrophages: highest non-cytotoxic dose; for IC50: Leishmania infantum, U-937, 48 h, read-out: IC50 (parasite-killing activity, L. infantum intracellular amastigotes)
In short: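 U937 cells were PMA-differentiated (50 nM, 48 h) and infected with 6-day metacyclic promastigotes at 10:1 for 24 h, then washed. Infected cells (5 × 10^4) were treated for 48 h in chamber slides, in duplicate, at concentrations non-toxic to macrophages (MTT, 48 h). Meglumine antimoniate 273 μM as control. Methanol-fixed, Giemsa-stained; 200 cells counted for infected macrophages and amastigotes.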

[3] = system: P. falciparum 3D7 intraerythrocytic stage; experiment: P. falciparum growth inhibition assay; type: cell-based, Plasmodium falciparum; conditions: for IC50: 3D7, 48 h, read-out: IC50 P. falciparum
In short: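 Sorbitol-synchronized 3D7 rings in RBCs at 3% hematocrit, 0.8% parasitemia. Exposed 48 h at 37 °C (5% CO2, 2% O2, 93% N2), in triplicate. Chloroquine 80 nM as reference. Parasitemia measured by flow cytometry after SYTO 11 staining, with uninfected and untreated infected controls. Values standardized to chloroquine; inhibition versus untreated; IC50 from sigmoidal variable-slope fit.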

[4] = system: T. brucei brucei 427 strain, bloodstream stage; experiment: Screening of drugs against T. brucei; type: cell-based, Trypanosoma brucei brucei; conditions: for IC50: Trypanosoma brucei
In short: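 Strain 427 bloodstream forms in HMI-9 were pelleted (900 g, 10 min) and seeded at 5 × 10^5/well in warm medium with serial dilutions, in triplicate. Suramin 100 μM as positive control. After 24 h, Alamar Blue added and incubated 4 h at 37 °C. Fluorescence read at Ex 530/Em 590 nm. Inhibition versus untreated; IC50 from sigmoidal variable-slope fit.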

[5] = system: T. cruzi intracellular amastigotes; experiment: Drug test on intracellular amastigotes of T. cruzi; type: cell-based, Trypanosoma cruzi; conditions: 72 h; for antitrypanosomal activity on T. cruzi: data not shown; for IC50: Trypanosoma cruzi, Vero; for inhibition of T. cruzi amastigote numbers (highest reduction): concentration not given
In short: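 Gamma-irradiated (2200 rad) Vero cells, 3.6 × 10^4/well, plated overnight at 37 °C, 5% CO2. […] Serial dilutions added for 72 h, in quadruplicate, with benznidazole 2 μM as control. Fluorescence read at Ex 544/Em 612 nm. Inhibition versus infected untreated wells; IC50 from sigmoidal variable-slope fit.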

T. brucei [6] = conditions: ref Barnard et al., 1993; cited from earlier work
[7] = ref Schaefer et al., 2012; cited from earlier work
[8] = ref Barnard et al., 1993; cited from earlier work
T. brucei [9] = conditions: read-out: IC50 T. brucei; different T. brucei strain; ref Barquilla et al., 2008; cited from earlier work
T. cruzi epimastigotes = conditions: read-out: IC50 T. cruzi epimastigotes; ref Turrens, 1986; cited from earlier work
BS forms of T.brucei = conditions: read-out: IC50 BS forms of T.brucei; ref Chambers et al., 2008; cited from earlier work
[10] = system: L. mexicana promastigotes; conditions: concentrations as high as 0.5 mM; ref Turrens and Cazzulo, 1987; cited from earlier work
[11] = 24 h, read-out: IC50 T. brucei Bloodstream stage
[12] = 24 h, read-out: IC50 T. brucei brucei
[13] = read-out: IC50 T. cruzi amastigotes
[14] = read-out: IC50 T. cruzi intracelular amastigotes

## C[C@@H]1[C@H](O)[C@@H](C)/C=C/C=C/C=C/C=C/C=C/C=C/C=C/[C@H](O[C@@H]2O[C@H](C)[C@@H](O)[C@H](N)[C@@H]2O)C[C@@H]2O[C@](O)(C[C@@H](O)C[C@@H](O)[C@H](O)CC[C@@H](O)C[C@@H](O)CC(=O)O[C@H]1C)C[C@H](O)[C@H]2C(=O)O [AmB, amphotericyn B]
[1]; 0.25 μM
  survival rate of L. infantum promastigotes: 36%

## O=C(O)C(=O)CBr [3BP, 3-bromopyruvic acid]
[1]; 37 μM
  parasite-killing effect on promastigotes: slight parasite-killing effect
[2]; 75 μM, 48 h
  decrease of number of intracellular amastigotes: 78.3%
  reduction of percentage of infected macrophages: 48.4%
[2]
  IC50: 24.9 µM
[3]; 48 h
  P. falciparum growth inhibition: slight effect on parasite growth inhibition; also recorded: no efficacy
[4]; 24 h, concentration not given
  parasite-killing activity on T. brucei: 93.2%
[4]; [11]
  IC50: 76.6 µM
[4]; [12]
  IC50: 76.6 µM
[5]
  antitrypanosomal activity on T. cruzi: did not show consistent antitrypanosomal activity; also recorded: no efficacy
T. brucei [6]
  concentration inhibiting motility and growth of T. brucei: 13.4 µM
[7]
  safety in rodents: apparently being safe in rodents, where only a reduction in body weight was recorded
[8]
  toxicity in humans: toxicity in humans

## O=C(O)C(Cl)Cl [DCA, dichloroacetic acid]
[1]
  effect on L. infantum promastigote survival: did not detectably impair
[2]; 25 mM, 48 h
  decrease of number of intracellular amastigotes: 90.7%
  reduction of percentage of infected macrophages: 74.4%
[2]
  IC50: 632 µM
[3]; 48 h
  P. falciparum growth inhibition: growth inhibition values close to those obtained by CQ
[4]; 24 h
  concentration achieving complete clearance of cultured T. brucei brucei: 12.5 mM
[4]; [11]
  IC50: 1240 µM
[5]; [13]
  IC50: 25800 µM
[5]; [14]
  IC50: 25800 ± 59 µM
[5]; high concentrations (up to 100 mM)
  inhibition of T. cruzi amastigotes, highest value: 74.1%

## CO[C@H]1C[C@@H]2CC[C@@H](C)[C@@](O)(O2)C(=O)C(=O)N2CCCC[C@H]2C(=O)O[C@H]([C@H](C)C[C@@H]2CC[C@@H](O)[C@H](OC)C2)CC(=O)[C@H](C)/C=C(\C)[C@@H](O)[C@@H](OC)C(=O)[C@H](C)C[C@H](C)/C=C/C=C/C=C/1C [SIR, sirolimus]
[1]
  effect on L. infantum promastigote survival: did not detectably impair
[2]; 10 μM, data not shown
  effect on parasite burden and infected macrophages: modest increase of the parasite burden and number of infected macrophages
[2]; 48 h, data not shown
  anti-parasitic effect on L. infantum intra-macrophage amastigotes: did not show any parasiticidal effect; also recorded: increase of parasite load
[3]; 48 h
  P. falciparum growth inhibition: growth inhibition values close to those obtained by CQ
[3]; Plasmodium falciparum
  IC50: ~2.5 µM
[4]; 24 h
  concentration achieving complete clearance of cultured T. brucei brucei: 0.00685 mM
[4]; [11]
  IC50: 2.14 µM
[5]
  antitrypanosomal activity on T. cruzi: did not show consistent antitrypanosomal activity; also recorded: did not affect the viability
T. brucei [9]
  IC50: 0.152 µM

## CN(C)C(=N)N=C(N)N [MET, metformin]
[1]
  effect on L. infantum promastigote survival: did not detectably impair
[3]; 48 h
  P. falciparum growth inhibition: growth inhibition values close to those obtained by CQ
[4]; 20 mM, 24 h
  parasite elimination, T. brucei: 57%
[4]; [11]
  IC50: 17300 ± 15 µM
[5]; [13]
  IC50: 18500 µM
[5]; [14]
  IC50: 18500 ± 18 µM

## Cc1ccc(C(=O)Nc2ccc(S(=O)(=O)O)c3cc(S(=O)(=O)O)cc(S(=O)(=O)O)c23)cc1NC(=O)c1cccc(NC(=O)Nc2cccc(C(=O)Nc3cc(C(=O)Nc4ccc(S(=O)(=O)O)c5cc(S(=O)(=O)O)cc(S(=O)(=O)O)c45)ccc3C)c2)c1 [SUR, suramin]
[4]; 100 μM, control drug
  parasite clearance, T. brucei: 96%

## CCN(CC)CCCC(C)Nc1ccnc2cc(Cl)ccc12 (stereo not drawn) [CQ, chloroquine]
[3]; Plasmodium falciparum, 3D7, read-out: parasite growth inhibition
  inhibition at 0.08 µM: > 90%

## O=C(O)c1nn(Cc2ccc(Cl)cc2Cl)c2ccccc12 [LND, lonidamine]
[1]
  effect on L. infantum promastigote survival: did not detectably impair; also recorded: no effect was detected
[3]; 48 h
  concentration of peak antimalarial activity: 300 µM
[3]; Plasmodium falciparum
  IC50: 209 µM
[4]; 24 h, concentration not given
  parasite-killing activity on T. brucei: 97.7%
[4]; [11]
  IC50: 26.8 µM
[4]; [12]
  IC50: 26.8 µM
[5]
  inhibition of T. cruzi amastigote numbers (highest reduction): 99.4%
[5]; [13]
  IC50: 82.4 µM
[5]; [14]
  IC50: 82.4 µM
T. cruzi epimastigotes
  IC50: 80 µM
BS forms of T.brucei
  IC50: 50 µM
[10]
  effect on L. mexicana promastigotes: only a leishmaniostatic effect was observed

## O=CC[C@@H](O)[C@H](O)[C@H](O)CO [2DG, 2-deoxy-D-glucose]
[1]; 0.2 mM
  parasite-killing effect on promastigotes: slight parasite-killing effect
[3]; 48 h
  P. falciparum growth inhibition: growth inhibition values close to those obtained by CQ
[4]; 24 h
  parasite-killing activity on T. brucei: No parasite-killing activity was detected
[5]
  inhibition of T. cruzi amastigote numbers (highest reduction): 89.3%
[5]; [14]
  IC50: 7270 ± 0.47 µM
